Test results from ChEMBL document CHEMBL4196105, “Discovery of β-Arrestin Biased Ligands of 5-HT7R” (J Med Chem, 2018).

Key:
[1] = Terminal half-life in ICR mouse at 5 mg/kg, iv by LC-MS/MS analysis; assay type: ADME, organism-based; conditions: in vivo, read-out: beta t1/2 (converted)
In short: (§1)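 Male ICR mice, 7~8 weeks, 30 ± 5 g; single dose 5 mg/kg IV (n = 5) or 50 mg/kg oral (n = 4). Plasma protein-precipitated with acetonitrile containing internal standard, then LC-MS/MS. Non-compartmental analysis; AUClast by trapezoidal rule. Mean ± SD.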

Mus musculus [2] = assay: Sleep promoting activity in C57B1/6J mouse assessed as increase in total non-rapid eye movement sleep time at 30 mg/kg, ip measured over 8 hrs by electroencephalogram method; assay type: functional
In short: (§2)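 Adult male C57Bl/6J mice, 10 weeks old, with parietal EEG screw electrodes implanted under ketamine. EEG and EMG recorded for 8 h from 9 AM, starting one day before dosing as baseline. On test day, 30 mg/kg i.p. at the start of the light phase, with EEG/EMG recorded for 8 h and scored in 2-h bins. n = 6-9 per group; mean ± SEM versus vehicle.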

[3] = Tmax in ICR mouse at 5 mg/kg, iv by LC-MS/MS analysis; assay type: ADME, organism-based; conditions: in vivo; in short: as §1
[4] = molecular target: T1, 5-hydroxytryptamine receptor 7 (Homo sapiens, UniProt P34969); assay: Antagonist activity at human 5-HT7 receptor expressed in HEK293 cells assessed as inhibition of Gs protein-mediated cAMP accumulation by luminescence-based assay relative to SB269970; assay type: functional, cell-based
In short: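 HEK293 cells transiently transfected by calcium phosphate with human 5-HT7R and GloSensor-22F cAMP biosensor. After 5-6 h recovery, loaded with GloSensor reagent in HBSS/20 mM HEPES, pH 7.4. Test compounds at 0.01 nM-100 μM final; antagonist mode uses 5-HT stimulation. Luminescence read. Data normalised to 5-HT or SB269970 (100%) and vehicle (0%). Three experiments, at least triplicate.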

[5] = AUClast in ICR mouse at 5 mg/kg, iv by LC-MS/MS analysis; assay type: ADME, organism-based; design: dose 5 mg/kg, time 0 - last, route intravenous; conditions: in vivo; in short: as §1
Mus musculus [6] = assay: Sleep promoting activity in C57B1/6J mouse assessed as decrease in total rapid eye movement sleep time at 30 mg/kg, ip measured over 4 hrs by electroencephalogram method; assay type: functional; design: scale not given: the % may be the effect or the level left; in short: as §2
CYP2C9 = CYP2C9 (Homo sapiens, UniProt P11712); assay: Inhibition of CYP2C9 in human liver microsomes assessed as remaining activity at 10 uM using diclofenac as substrate preincubated for 5 mins followed by addition of NADPH generating system measured after 15 mins by LC-MS analysis; assay type: ADME; conditions: probe diclofenac, read-out: Activity
In short: (§3)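 Human liver microsomes 0.25 mg/ml in 0.1 M phosphate, pH 7.4, with a probe cocktail: phenacetin 50 μM, diclofenac 10 μM, S-mephenytoin 100 μM, dextromethorphan 5 μM, midazolam 2.5 μM. Test compound at 10 μM versus 0 μM control. 5 min at 37 °C, then NADPH-generating system for 15 min. Acetonitrile quench; metabolites measured by LC/MS as % remaining activity.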

[7] = Oral bioavailability in ICR mouse at 50 mg/kg by LC-MS/MS analysis; assay type: ADME, organism-based; conditions: in vivo; in short: as §1
[8] = AUC (0 to infinity) in ICR mouse at 50 mg/kg, po by LC-MS/MS analysis; assay type: ADME, organism-based; design: dose 50 mg/kg, time infinity, route oral; conditions: in vivo; in short: as §1
[9] = molecular target: T1, 5-hydroxytryptamine receptor 7
CYP2C19 = CYP2C19 (Homo sapiens, UniProt P33261); assay: Inhibition of CYP2C19 in human liver microsomes assessed as remaining activity at 10 uM using S-mephenytoin as substrate preincubated for 5 mins followed by addition of NADPH generating system measured after 15 mins by LC-MS analysis; assay type: ADME; conditions: probe S-mephenytoin, read-out: Activity; in short: as §3
[10] = AUC (0 to infinity) in ICR mouse at 5 mg/kg, iv by LC-MS/MS analysis; assay type: ADME, organism-based; design: dose 5 mg/kg, time infinity, route intravenous; conditions: in vivo; in short: as §1
[11] = molecular target: T2, 5-hydroxytryptamine receptor 3A (Homo sapiens, UniProt P46098); assay: Displacement of [3H]LSD from human 5-HT3 receptor expressed in HEK cell membranes after 1.5 hrs by microbeta scintillation counting method
T2 sequence (P46098 whole entry): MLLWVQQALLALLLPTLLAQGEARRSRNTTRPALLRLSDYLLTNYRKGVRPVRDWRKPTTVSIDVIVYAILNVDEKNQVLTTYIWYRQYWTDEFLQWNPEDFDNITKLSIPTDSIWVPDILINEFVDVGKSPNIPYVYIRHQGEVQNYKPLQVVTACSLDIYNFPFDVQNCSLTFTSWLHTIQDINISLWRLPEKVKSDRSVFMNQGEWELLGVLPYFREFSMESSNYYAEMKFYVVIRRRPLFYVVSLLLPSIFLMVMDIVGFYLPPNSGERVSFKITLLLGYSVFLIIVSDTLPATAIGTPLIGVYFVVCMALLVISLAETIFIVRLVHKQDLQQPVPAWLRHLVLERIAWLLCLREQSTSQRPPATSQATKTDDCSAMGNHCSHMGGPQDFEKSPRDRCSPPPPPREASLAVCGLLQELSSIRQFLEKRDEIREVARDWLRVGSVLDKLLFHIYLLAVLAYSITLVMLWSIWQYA
In short: (§4)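 Radioligand binding performed by the NIMH Psychoactive Drug Screening Program. Crude membranes from cells expressing recombinant receptor, with [3H]LSD, in 50 mM Tris-HCl, 10 mM MgCl2, 1 mM EDTA, pH 7.4. Eleven test concentrations. Incubated 1.5 h at room temperature, protected from light. Filtered onto PEI-soaked GF/B filters, then scintillation counting. IC50 converted to Ki; at least three experiments in triplicate.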

[12] = molecular target: 5-hydroxytryptamine receptor 5A (Homo sapiens, UniProt P47898); assay: Displacement of [3H]LSD from human 5-HT5A receptor expressed in HEK cell membranes after 1.5 hrs by microbeta scintillation counting method; in short: as §4
CYP2D6 = CYP2D6 (Homo sapiens, UniProt P10635); assay: Inhibition of CYP2D6 in human liver microsomes assessed as remaining activity at 10 uM using dextromethorphan as substrate preincubated for 5 mins followed by addition of NADPH generating system measured after 15 mins by LC-MS analysis; assay type: ADME; conditions: probe dextromethorphan, read-out: Activity; in short: as §3
Mus musculus [13] = assay: Sleep promoting activity in C57B1/6J mouse assessed as decrease in total rapid eye movement sleep time at 30 mg/kg, ip measured over 8 hrs by electroencephalogram method; assay type: functional; design: scale not given: the % may be the effect or the level left; in short: as §2
Mus musculus [14] = assay: Toxicity in ICR mouse assessed as mortality at 5 mg/kg, iv; assay type: organism-based; conditions: in vivo
In short: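 Observed in male ICR mice (7~8 weeks, 30 ± 5 g; n = 5) during a pharmacokinetic study after a single intravenous dose. Mice were held at 23 ± 3° and about 55% ± 10% humidity with standard feed and tap water. Blood was drawn via carotid artery from 0.08 to 8 h after dosing.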

Homo sapiens = organism: Homo sapiens; assay: Selectivity index, ratio of Ki for human 5-HT5A receptor to Ki for human 5-HT7 receptor
In short: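 Selectivity index taken as Ki at the other 5-HT receptor subtype divided by Ki at 5-HT7R, each from [3H]LSD membrane binding run by the NIMH PDSP. Ki values are means of at least three experiments in triplicate.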

T1 sequence (P34969 whole entry): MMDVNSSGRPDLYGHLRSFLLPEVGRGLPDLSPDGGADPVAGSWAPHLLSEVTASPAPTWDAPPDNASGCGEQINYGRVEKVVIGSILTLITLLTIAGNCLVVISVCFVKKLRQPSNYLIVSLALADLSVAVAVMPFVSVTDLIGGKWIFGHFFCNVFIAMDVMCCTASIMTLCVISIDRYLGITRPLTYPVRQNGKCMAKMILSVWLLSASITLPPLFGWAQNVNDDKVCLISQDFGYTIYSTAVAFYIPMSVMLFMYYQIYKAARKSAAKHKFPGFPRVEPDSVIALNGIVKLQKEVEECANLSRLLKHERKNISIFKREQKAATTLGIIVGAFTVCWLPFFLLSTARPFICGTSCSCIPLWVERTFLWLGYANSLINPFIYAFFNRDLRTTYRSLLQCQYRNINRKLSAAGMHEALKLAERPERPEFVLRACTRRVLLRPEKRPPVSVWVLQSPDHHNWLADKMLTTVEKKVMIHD
5-hydroxytryptamine receptor 5A, sequence (P47898 whole entry): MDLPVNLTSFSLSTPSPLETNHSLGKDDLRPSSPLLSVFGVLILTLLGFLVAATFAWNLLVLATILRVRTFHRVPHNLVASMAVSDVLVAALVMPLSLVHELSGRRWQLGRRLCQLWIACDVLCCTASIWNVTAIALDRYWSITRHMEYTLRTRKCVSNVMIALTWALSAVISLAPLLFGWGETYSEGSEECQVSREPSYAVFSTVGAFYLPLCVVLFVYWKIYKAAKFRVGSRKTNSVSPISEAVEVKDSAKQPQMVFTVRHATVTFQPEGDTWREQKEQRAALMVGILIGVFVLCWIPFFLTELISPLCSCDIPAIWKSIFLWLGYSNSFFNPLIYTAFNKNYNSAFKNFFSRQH
CYP2D6, sequence (P10635 whole entry): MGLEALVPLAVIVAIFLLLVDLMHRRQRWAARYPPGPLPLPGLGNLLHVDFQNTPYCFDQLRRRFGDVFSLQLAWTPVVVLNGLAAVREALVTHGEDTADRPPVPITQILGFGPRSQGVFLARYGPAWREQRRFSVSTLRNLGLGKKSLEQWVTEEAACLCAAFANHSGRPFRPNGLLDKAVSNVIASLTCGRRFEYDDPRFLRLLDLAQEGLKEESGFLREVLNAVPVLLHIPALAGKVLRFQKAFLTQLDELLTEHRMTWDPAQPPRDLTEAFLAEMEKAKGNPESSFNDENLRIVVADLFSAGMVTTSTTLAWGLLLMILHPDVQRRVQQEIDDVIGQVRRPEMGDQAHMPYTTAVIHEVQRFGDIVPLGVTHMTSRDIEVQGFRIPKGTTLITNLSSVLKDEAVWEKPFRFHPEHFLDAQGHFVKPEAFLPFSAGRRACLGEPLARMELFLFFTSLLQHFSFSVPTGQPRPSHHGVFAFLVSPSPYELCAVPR
CYP2C9, sequence (P11712 whole entry): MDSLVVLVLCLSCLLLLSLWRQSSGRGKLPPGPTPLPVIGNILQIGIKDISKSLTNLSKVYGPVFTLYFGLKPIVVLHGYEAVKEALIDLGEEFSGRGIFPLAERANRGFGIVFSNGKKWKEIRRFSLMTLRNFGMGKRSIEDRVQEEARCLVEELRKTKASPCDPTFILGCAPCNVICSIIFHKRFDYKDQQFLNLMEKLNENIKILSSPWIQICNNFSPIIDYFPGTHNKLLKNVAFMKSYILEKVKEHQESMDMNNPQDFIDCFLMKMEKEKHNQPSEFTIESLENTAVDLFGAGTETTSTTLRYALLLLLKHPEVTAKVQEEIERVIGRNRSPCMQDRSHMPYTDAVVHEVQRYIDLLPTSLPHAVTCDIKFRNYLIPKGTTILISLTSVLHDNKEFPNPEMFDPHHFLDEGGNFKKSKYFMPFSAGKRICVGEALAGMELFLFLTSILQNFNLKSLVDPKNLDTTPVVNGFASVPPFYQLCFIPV
CYP2C19, sequence (P33261 whole entry): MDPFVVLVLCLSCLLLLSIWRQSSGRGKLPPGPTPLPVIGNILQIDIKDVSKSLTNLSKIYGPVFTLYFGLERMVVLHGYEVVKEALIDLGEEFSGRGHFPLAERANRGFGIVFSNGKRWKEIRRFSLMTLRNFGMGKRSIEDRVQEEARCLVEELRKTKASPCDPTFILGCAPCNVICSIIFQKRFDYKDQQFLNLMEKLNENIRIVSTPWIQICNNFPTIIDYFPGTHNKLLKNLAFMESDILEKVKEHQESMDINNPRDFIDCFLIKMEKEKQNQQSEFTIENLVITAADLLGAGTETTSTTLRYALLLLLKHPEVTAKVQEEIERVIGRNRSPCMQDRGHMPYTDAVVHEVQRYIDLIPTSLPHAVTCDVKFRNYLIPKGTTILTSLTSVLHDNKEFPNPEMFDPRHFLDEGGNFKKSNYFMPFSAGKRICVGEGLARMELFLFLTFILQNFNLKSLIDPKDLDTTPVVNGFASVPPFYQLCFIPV

Imax [4] [%] | EC50 [9] [nM] | Ki [11] [nM] | Ki [12] [nM] | Ratio Ki (Homo sapiens) | SMILES | half-life [1] [min] | Activity (Mus musculus [2]) [%] | Tmax [3] [min] | AUC(0-t) [5] [ng·h/mL] | Activity (Mus musculus [6]) [%] | activity at 0.25 h, 10 µM (CYP2C9) [%] | bioavailability [7] [%] | AUC(0-inf) [8] [ng·h/mL] | activity at 0.25 h, 10 µM (CYP2C19) [%] | AUC(0-inf) [10] [ng·h/mL] | activity at 0.25 h, 10 µM (CYP2D6) [%] | Activity (Mus musculus [13]) [%] | Activity (Mus musculus [14])
95.8 | 40.8 | 420 | 1140 | 70.9 | Cc1ccc(-c2noc3c2CCNCC3)cc1 | – | – | – | – | – | – | – | – | – | – | – | – | –
98.4 | 188 | > 10000 | > 10000 | – | Fc1ccc(-c2n[nH]c3c2CCNCC3)cc1 | – | – | – | – | – | – | – | – | – | – | – | – | –

SMILES | Imax [4] [%] | EC50 [9] [nM] | Ki [11] [nM] | Ki [12] [nM] | Ratio Ki (Homo sapiens) | half-life [1] [min] | Activity (Mus musculus [2]) [%] | Tmax [3] [min] | AUC(0-t) [5] [ng·h/mL] | Activity (Mus musculus [6]) [%] | activity at 0.25 h, 10 µM (CYP2C9) [%] | bioavailability [7] [%] | AUC(0-inf) [8] [ng·h/mL] | activity at 0.25 h, 10 µM (CYP2C19) [%] | AUC(0-inf) [10] [ng·h/mL] | activity at 0.25 h, 10 µM (CYP2D6) [%] | Activity (Mus musculus [13]) [%] | Activity (Mus musculus [14])
Clc1ccc(-c2n[nH]c3c2CCNCC3)cc1 | 94.8 | 162 | > 10000 | > 10000 | – | 107 | 21.4 | 6.6 | 4900 | 69.4 | > 100 | 90.8 | 64300 | > 100 | 5210 | 75.7 | 36.7 | Non-Toxic
